{
  "source": "ChEMBL document CHEMBL1154067",
  "about": "“Antiviral and cytotoxic activities of aminoarylazo compounds and aryltriazene derivatives” (Bioorg Med Chem, 2009)",
  "note": "The source made the active and inactive calls.",
  "data": [
    {"tested_on": "MT4", "test": "Cytotoxicity against human MT4 cells after 96 hrs by MTT assay", "format": "cell-based", "details": "mt4, 96 h", "method_in_brief": "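Exponentially growing mock-infected MT-4 seeded at 1 × 10^5 cells/mL in RPMI-1640 with 10% FCS, penicillin and streptomycin. Incubated with or without serial compound dilutions at 37 °C, 5% CO2. Viability by MTT after 96 h. CC50 = concentration reducing viability 50%.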", "units": {"CC50": "µM"}, "values": [
      {"smiles": "CN(C)CCCNc1ccc(/N=N/c2c(F)cccc2F)cc1", "CC50": 35},
      {"smiles": "CN(C)CCCNc1ccc(/N=N/c2ccc([N+](=O)[O-])cc2)cc1", "CC50": 19},
      {"smiles": "Cc1ccc(/N=N/N(C)c2ccccc2)cc1", "CC50": 45},
      {"smiles": "CN(/N=N/c1cccc([N+](=O)[O-])c1)c1ccccc1", "CC50": "> 100"}
    ]},
    {"tested_on": "not listed separately", "test": "Cytotoxicity against MDBK cells after 48 to 96 hrs by MTT assay", "format": "cell-based, Bos taurus", "details": "cattle, mdbk", "method_in_brief": "(§1)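 Mock-infected cells in maintenance medium, MDBK at 6 × 10^5 and BHK at 1 × 10^6 cells/mL initial density, with or without serial compound dilutions. Run in parallel with antiviral assays. Viability by MTT after 48–96 h at 37 °C, 5% CO2. CC50 = concentration reducing viability 50%.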", "units": {"CC50": "µM"}, "values": [
      {"smiles": "CN(C)CCCNc1ccc(/N=N/c2c(F)cccc2F)cc1", "CC50": 20},
      {"smiles": "CN(C)CCCNc1ccc(/N=N/c2ccc([N+](=O)[O-])cc2)cc1", "CC50": "> 100"},
      {"smiles": "Cc1ccc(/N=N/N(C)c2ccccc2)cc1", "CC50": "> 100"},
      {"smiles": "CN(/N=N/c1cccc([N+](=O)[O-])c1)c1ccccc1", "CC50": 82}
    ]},
    {"tested_on": "Bovine viral diarrhea virus 1", "test": "Antiviral activity against Bovine viral diarrhea virus infected in MDBK cells assessed as inhibition of virus-induced cytopathicity after 3 to 4 days by MTT assay", "format": "functional, organism-based", "details": "Bovine viral diarrhea virus isolates and strains", "units": {"EC50": "µM"}, "values": [
      {"smiles": "CN(C)CCCNc1ccc(/N=N/c2c(F)cccc2F)cc1", "EC50": "≥ 20"},
      {"smiles": "CN(C)CCCNc1ccc(/N=N/c2ccc([N+](=O)[O-])cc2)cc1", "EC50": "> 100"},
      {"smiles": "Cc1ccc(/N=N/N(C)c2ccccc2)cc1", "EC50": "> 100"},
      {"smiles": "CN(/N=N/c1cccc([N+](=O)[O-])c1)c1ccccc1", "EC50": "> 82"}
    ]},
    {"tested_on": "Yellow fever virus", "test": "Antiviral activity against Yellow fever virus infected in BHK-21 cells assessed as inhibition of virus-induced cytopathicity after 3 to 4 days by MTT assay", "format": "functional, organism-based", "details": "not given", "units": {"EC50": "µM"}, "values": [
      {"smiles": "CN(C)CCCNc1ccc(/N=N/c2c(F)cccc2F)cc1", "EC50": 10},
      {"smiles": "CN(C)CCCNc1ccc(/N=N/c2ccc([N+](=O)[O-])cc2)cc1", "EC50": "> 100"},
      {"smiles": "Cc1ccc(/N=N/N(C)c2ccccc2)cc1", "EC50": "> 100"},
      {"smiles": "CN(/N=N/c1cccc([N+](=O)[O-])c1)c1ccccc1", "EC50": "> 100"}
    ]},
    {"tested_on": "Mammalian orthoreovirus 1", "test": "Antiviral activity against Reovirus-1 infected in BHK-21 cells assessed as inhibition of virus-induced cytopathicity after 3 to 4 days by MTT assay", "format": "functional, organism-based", "details": "Mammalian orthoreovirus 1, BHK-21", "method_in_brief": "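BHK-21 cells seeded at 5 × 10^4 cells/well, grown overnight to confluent monolayers at 37 °C in 5% CO2, then infected at m.o.i. 0.01 in serum-free medium. One hour later, MEM Earle's with 1% final inactivated FCS added, with or without serial compound dilutions. Viability read by MTT after 3–4 days at 37 °C. EC50 is the concentration giving 50% protection from cytopathogenicity.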", "units": {"EC50": "µM"}, "values": [
      {"smiles": "CN(C)CCCNc1ccc(/N=N/c2c(F)cccc2F)cc1", "EC50": 12},
      {"smiles": "CN(C)CCCNc1ccc(/N=N/c2ccc([N+](=O)[O-])cc2)cc1", "EC50": "> 100"},
      {"smiles": "Cc1ccc(/N=N/N(C)c2ccccc2)cc1", "EC50": "> 100"},
      {"smiles": "CN(/N=N/c1cccc([N+](=O)[O-])c1)c1ccccc1", "EC50": 33}
    ]},
    {"tested_on": "Vero", "test": "Cytotoxicity against african green monkey Vero 76 cells by crystal violet staining", "format": "cell-based", "details": "chlorocebus sabaeus, vero", "method_in_brief": "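Mock-infected Vero 76 seeded at 4 × 10^5 cells/mL, run in parallel with plaque assays, with or without serial compound dilutions. Cell number of monolayers determined by crystal violet staining. CC50 = concentration reducing viable cell number 50%.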", "units": {"CC50": "µM"}, "values": [
      {"smiles": "CN(C)CCCNc1ccc(/N=N/c2c(F)cccc2F)cc1", "CC50": 65},
      {"smiles": "CN(C)CCCNc1ccc(/N=N/c2ccc([N+](=O)[O-])cc2)cc1", "CC50": 60},
      {"smiles": "Cc1ccc(/N=N/N(C)c2ccccc2)cc1", "CC50": 58},
      {"smiles": "CN(/N=N/c1cccc([N+](=O)[O-])c1)c1ccccc1", "CC50": "> 100"}
    ]},
    {"tested_on": "Coxsackievirus B2", "test": "Antiviral activity against Coxsackie virus type B2 virus infected in african green monkey Vero-76 cells after 3 days by plaque reduction assay", "format": "functional, organism-based", "details": "Enterovirus B, Vero 76, 72 h", "method_in_brief": "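Vero 76 cells seeded at 2 × 10^5 cells/well, grown overnight to confluence at 37 °C in 5% CO2, then infected at 50–100 PFU/well. Unadsorbed virus removed. Overlay of DMEM with 1% inactivated FCS and 0.75% methylcellulose, with or without serial compound dilutions. After 3 days at 37 °C, fixed and stained with crystal violet in PBS/50% ethanol; plaques counted. EC50 is the concentration reducing plaque number by 50%.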", "units": {"EC50": "µM"}, "values": [
      {"smiles": "CN(C)CCCNc1ccc(/N=N/c2c(F)cccc2F)cc1", "EC50": "> 65"},
      {"smiles": "CN(C)CCCNc1ccc(/N=N/c2ccc([N+](=O)[O-])cc2)cc1", "EC50": "> 60"},
      {"smiles": "Cc1ccc(/N=N/N(C)c2ccccc2)cc1", "EC50": "> 58"},
      {"smiles": "CN(/N=N/c1cccc([N+](=O)[O-])c1)c1ccccc1", "EC50": "> 100"}
    ]},
    {"tested_on": "Respiratory syncytial virus", "test": "Antiviral activity against Respiratory syncytial virus A2 infected in Vero-76 cells after 5 days by plaque reduction assay", "format": "functional, organism-based", "details": "human respiratory syncytial virus, A2, Vero 76, 120 h", "units": {"EC50": "µM"}, "values": [
      {"smiles": "CN(C)CCCNc1ccc(/N=N/c2c(F)cccc2F)cc1", "EC50": "> 65"},
      {"smiles": "CN(C)CCCNc1ccc(/N=N/c2ccc([N+](=O)[O-])cc2)cc1", "EC50": "> 60"},
      {"smiles": "Cc1ccc(/N=N/N(C)c2ccccc2)cc1", "EC50": "> 58"},
      {"smiles": "CN(/N=N/c1cccc([N+](=O)[O-])c1)c1ccccc1", "EC50": 15}
    ]},
    {"tested_on": "Human alphaherpesvirus 1", "test": "Antiviral activity against HSV1 infected in Vero-76 cells after 3 days by plaque reduction assay", "format": "functional, organism-based", "details": "Human alphaherpesvirus 1, Vero 76, 72 h", "units": {"EC50": "µM"}, "values": [
      {"smiles": "CN(C)CCCNc1ccc(/N=N/c2c(F)cccc2F)cc1", "EC50": "> 65"},
      {"smiles": "CN(C)CCCNc1ccc(/N=N/c2ccc([N+](=O)[O-])cc2)cc1", "EC50": "> 60"},
      {"smiles": "Cc1ccc(/N=N/N(C)c2ccccc2)cc1", "EC50": "> 58"},
      {"smiles": "CN(/N=N/c1cccc([N+](=O)[O-])c1)c1ccccc1", "EC50": "> 100"}
    ]},
    {"tested_on": "not listed separately", "test": "Cytotoxicity against hamster BHK21 cells assessed as reduction in cell viability after 48 to 96 hrs by MTT assay", "format": "cell-based, Mesocricetus auratus, BHK-21", "details": "bhk-21", "method_in_brief": "as §1", "units": {"CC50": "µM"}, "values": [
      {"smiles": "CN(C)CCCNc1ccc(/N=N/c2c(F)cccc2F)cc1", "CC50": 43},
      {"smiles": "CN(C)CCCNc1ccc(/N=N/c2ccc([N+](=O)[O-])cc2)cc1", "CC50": "> 100"},
      {"smiles": "Cc1ccc(/N=N/N(C)c2ccccc2)cc1", "CC50": "> 100"},
      {"smiles": "CN(/N=N/c1cccc([N+](=O)[O-])c1)c1ccccc1", "CC50": "> 100"}
    ]},
    {"tested_on": "Poliovirus 1", "test": "(§2) Antiviral activity against Human poliovirus 1 strain Sabin after 2 days by plaque reduction assay", "format": "functional", "details": "not given", "values": [
      {"smiles": "CN(C)CCCNc1ccc(/N=N/c2c(F)cccc2F)cc1", "Activity": "inactive"},
      {"smiles": "CN(C)CCCNc1ccc(/N=N/c2ccc([N+](=O)[O-])cc2)cc1", "Activity": "inactive"}
    ]},
    {"tested_on": "Poliovirus 1", "test": "as §2", "format": "functional", "details": "Enterovirus C, 48 h", "units": {"EC50": "µM"}, "values": [
      {"smiles": "Cc1ccc(/N=N/N(C)c2ccccc2)cc1", "EC50": "> 58"},
      {"smiles": "CN(/N=N/c1cccc([N+](=O)[O-])c1)c1ccccc1", "EC50": 29}
    ]},
    {"tested_on": "Human immunodeficiency virus 1", "test": "Antiviral activity against HIV1 infected in human MT4 cells assessed as inhibition of virus-induced cytopathicity after 4 days by MTT assay", "format": "functional, organism-based", "details": "not given", "values": [
      {"smiles": "CN(C)CCCNc1ccc(/N=N/c2c(F)cccc2F)cc1", "inhibition": "inactive"},
      {"smiles": "CN(C)CCCNc1ccc(/N=N/c2ccc([N+](=O)[O-])cc2)cc1", "inhibition": "inactive"},
      {"smiles": "Cc1ccc(/N=N/N(C)c2ccccc2)cc1", "inhibition": "inactive"},
      {"smiles": "CN(/N=N/c1cccc([N+](=O)[O-])c1)c1ccccc1", "inhibition": "inactive"}
    ]},
    {"tested_on": "Vesicular stomatitis virus", "test": "Antiviral activity against Vesicular stomatitis virus after 2 days by plaque reduction assay", "format": "functional, organism-based", "details": "not given", "values": [
      {"smiles": "CN(C)CCCNc1ccc(/N=N/c2c(F)cccc2F)cc1", "Activity": "inactive"},
      {"smiles": "CN(C)CCCNc1ccc(/N=N/c2ccc([N+](=O)[O-])cc2)cc1", "Activity": "inactive"},
      {"smiles": "Cc1ccc(/N=N/N(C)c2ccccc2)cc1", "Activity": "inactive"},
      {"smiles": "CN(/N=N/c1cccc([N+](=O)[O-])c1)c1ccccc1", "Activity": "inactive"}
    ]},
    {"tested_on": "Vaccinia virus", "test": "Antiviral activity against Vaccinia virus after 3 days by plaque reduction assay", "format": "functional, organism-based", "details": "Orthopoxvirus vaccinia", "values": [
      {"smiles": "CN(C)CCCNc1ccc(/N=N/c2c(F)cccc2F)cc1", "Activity": "inactive"},
      {"smiles": "CN(C)CCCNc1ccc(/N=N/c2ccc([N+](=O)[O-])cc2)cc1", "Activity": "inactive"},
      {"smiles": "Cc1ccc(/N=N/N(C)c2ccccc2)cc1", "Activity": "inactive"},
      {"smiles": "CN(/N=N/c1cccc([N+](=O)[O-])c1)c1ccccc1", "Activity": "inactive"}
    ]}
  ]
}
